Experimental data from different studies.
Compare with care: the assays were run in different laboratories.
RET: Proto-oncogene tyrosine-protein kinase receptor Ret (RET, Homo sapiens, UniProt P07949)
Nos2: Nitric oxide synthase, inducible (Nos2, Mus musculus, UniProt P29477)
ASH1L: Histone-lysine N-methyltransferase ASH1L (ASH1L, Homo sapiens, UniProt Q9NR48)
CIT: Citron Rho-interacting kinase (CIT, Homo sapiens, UniProt O14578)
BAZ2A bromodomain: Bromodomain adjacent to zinc finger domain protein 2A, bromodomain (BAZ2A, Homo sapiens, UniProt Q9UIF9)

Structure (SMILES)	target	assay	setting	quantity	result
COc1ccccc1NC(=O)Nc1ccc2nc(NC(=O)c3ccccc3)sc2c1	RET	enzyme activity, inhibitor, radiometric	0.1 µM	remaining activity	113%
O=C(CCCCCCCCc1ccc(O)c(O)c1)c1c(O)cccc1O	Bifunctional epoxide hydrolase 2 (EPHX2, Homo sapiens, UniProt P34913)	enzyme activity, inhibitor, fluorescence	100 µM	inhibition	90.9%
Cc1ccc(Nc2nc(N3CCN(C(=O)c4ccco4)CC3)nc3[nH]ncc23)cc1	RET	enzyme activity, inhibitor, radiometric	10 µM	remaining activity	99.9%
C=C(F)[C@@](N)(CCCCN)C(=O)O	Lysine decarboxylase (Hafnia alvei, UniProt P05033)	enzyme activity, inhibitor, absorbance		KI (inactivation)	470 µM
Cc1nc(O)nc(O)c1C	Nos2	enzyme activity, inhibitor	1 mM	inhibition	> 40%
C[S+]([O-])c1ccc(-c2nc(-c3ccncc3)c(-c3ccc(F)cc3)[nH]2)cc1 (stereo not drawn)	ASH1L	thermal stability, DSF	10 µM	ΔTm	0.31 °C
Cn1cnc(Br)c1C1=CN(c2ncnc3[nH]cnc23)CCS1	Serine/threonine-protein kinase LATS2 (LATS2, Homo sapiens, UniProt Q9NRM7)	enzyme activity, inhibitor, radiometric	2 µM	inhibition	83.8%
Cc1ccc(C(=O)Nc2ccc(CN3CCN(C)CC3)c(C(F)(F)F)c2)cc1C#Cc1cnc2cccnn12	CIT	enzyme activity, inhibitor	23.5 nM	remaining activity	64%
O=C(Nc1ccc(NC(=O)c2ccco2)cc1C(F)(F)F)Nc1ccc(NC(=O)c2ccco2)cc1C(F)(F)F	RET	enzyme activity, inhibitor, radiometric	0.1 µM	remaining activity	123%
Nc1ncnc2occ(-c3ccc(NC(=O)Nc4cc(C(F)(F)F)ccc4F)cc3)c12	Phosphatidylinositol 5-phosphate 4-kinase type-2 gamma (PIP4K2C, Homo sapiens, UniProt Q8TBX8)	cell-free assay	20 µM	remaining signal	24%
Cc1cnc(Nc2ccc(OCCN3CCCC3)cc2)nc1Nc1cccc(S(=O)(=O)NC(C)(C)C)c1	BAZ2A bromodomain	thermal stability, DSF	10 µM	ΔTm	-0.11 °C
Cc1cc2c(cc1N1C(=O)c3cccc4c(Cl)ccc(c34)C1=O)n(C)c(=O)n2C	BAZ2A bromodomain	thermal stability, DSF	10 µM	ΔTm	0 °C
O=c1occcc1O	Nos2	enzyme activity, inhibitor	1 mM	inhibition	> 40%
CCCOc1ccc(OC)c(F)c1C(=O)c1ccc(C(=O)N[C@@H]2CNC[C@H]2NC(=O)c2ccc3[nH]ncc3c2)cc1	RET	enzyme activity, inhibitor	0.75 µM	remaining activity	41%
O=C(NCc1cccnc1-n1cnc2ccccc21)c1ccc2[nH]c(=O)[nH]c2c1	RET	enzyme activity, inhibitor, radiometric	10 µM	remaining activity	90.8%
Cc1nn(CC(F)(F)F)cc1Nc1ncc(Br)c(NCc2ccc(S(N)(=O)=O)cc2)n1	MAP/microtubule affinity-regulating kinase 4 (MARK4, Homo sapiens, UniProt Q96L34)	enzyme activity, inhibitor, radiometric	1 µM	remaining activity	79%
CCN(c1cc(C#CCN2CCOCC2)cc(C(=O)NCc2c(C)cc(C)[nH]c2=O)c1C)[C@H]1CC[C@H](N(C)CCOC)CC1	Histone-lysine N-methyltransferase EZH1 (EZH1, Homo sapiens, UniProt Q92800)	enzyme activity, inhibitor	1 µM	inhibition	98%
CC(C)[C@@H]1NC(=O)[C@@H]2CCCN2C(=O)[C@H](Cc2ccccc2)NC(=O)CSC[C@@H](C(=O)N[C@@H](Cc2ccc(O)cc2)C(N)=O)NC(=O)[C@H](Cc2c[nH]c3ccccc23)NC(=O)[C@H](CCCCN)NC(=O)[C@H](Cc2ccccc2)N(C)C(=O)[C@H](Cc2ccccc2)NC1=O	Stimulator of interferon genes protein (STING1, Homo sapiens, UniProt Q86WV6, H232R)	binding, SPR		kon	71000 M⁻¹ s⁻¹
COCC(=O)Nc1cc(C(=O)NCc2ccc(C)c(F)c2)cc2ncn(CCc3ccccc3)c12	RET	enzyme activity, inhibitor, radiometric	10 µM	remaining activity	100%
CC/C(=N\NC(=O)NCc1cccc(O)c1)c1ccc(O)c(C)c1O	CIT	enzyme activity, inhibitor	0.1 µM	inhibition	-4.1%
COCC(=O)Nc1cc(C(=O)N(C)CCc2c(C)n[nH]c2C)c2c(c1)ncn2Cc1ccc(F)cc1	RET	enzyme activity, inhibitor, radiometric	0.1 µM	remaining activity	118%
N#Cc1ccc(/C=C/CN(CC[C@H](N)C(=O)O)C[C@H]2O[C@@H](n3cnc4c(N)ncnc43)[C@H](O)[C@@H]2O)cc1	Phenylethanolamine N-methyltransferase (PNMT, Homo sapiens, UniProt P11086)	enzyme activity, inhibitor	1 µM	activity vs control	96%
O=C(Nc1ccc(NC(=O)c2ccoc2)cc1C(F)(F)F)Nc1ccc(NC(=O)c2ccoc2)cc1C(F)(F)F	RET	enzyme activity, inhibitor, radiometric	10 µM	remaining activity	101%
Oc1ccc(-c2nc(-c3ccncc3)c(-c3ccc(F)cc3)[nH]2)cc1	ASH1L	thermal stability, DSF	10 µM	ΔTm	0.27 °C
NS(=O)(=O)c1ccc(Nc2nc(-c3ccc(F)cc3)c3ccccc3n2)cc1	BAZ2A bromodomain	binding, competition with immobilised ligand	1 µM	remaining binding	71%
CCn1cc(C(=O)Nc2cccc(O)c2)c(=O)c2cc(F)c(N3CCN(C(C)=O)CC3)cc21	RET	enzyme activity, inhibitor, radiometric	0.1 µM	remaining activity	90.9%
Cc1nn(C)c2ncc(C(=O)NC(=O)Nc3ccc(F)c(C(F)(F)F)c3)cc12	C-C chemokine receptor type 4 (CCR4, Homo sapiens, UniProt P51679)	ligand displacement, radioligand	10 µM	inhibition	< 10%
